A short description of series [1]: Cytotoxicity against mouse J774 cells assessed as cell viability at 30 uM after 24 hrs by MTT assay relative to control. The following applies: J774 cells, read-out: Activity. The class given is toxicity, cell-based. The method in brief: (§1)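 Murine J774 macrophages exposed 24 h to 10 or 30 μM compound, then 1 h with 0.2 mg/mL MTT; reaction stopped with DMSO, OD read at 570 nm as metabolic-activity viability. Number of independent experiments given per value.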

In series [2] the test system is Pseudomonas aeruginosa. As to the kind of experiment: Antibacterial activity against AAC6'-2A expressing Pseudomonas aeruginosa F03 by microdilution method. The class given is functional. The method in brief: (§2)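 Strains grown overnight at 37 °C on trypticase soy agar; MIC by broth microdilution from fresh culture in cation-adjusted Mueller–Hinton broth, starting inoculum 10^6 cells, following CLSI recommendations.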
A general note: Broth dilution looks for growth in wells or tubes with falling amounts of substance.

The test system of series [3] is Pseudomonas aeruginosa. As to the kind of experiment: Induction of inner membrane permeabilization of Pseudomonas aeruginosa ATCC 27853 at 5 uM after 15 mins by propidium iodide staining-based fluorescence assay relative to control. The class given is functional. The method in brief: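 P. aeruginosa ATCC 27853 from TSA colony, overnight in MHB-CA at 37 °C with shaking, diluted 100-fold and grown 4 h to mid-log (OD620 ~0.4–0.5). Suspension (OD600 0.05) with PI (3 mM stock diluted 10^3-fold) plus compound in HEPES (1–10 μM final). Fluorescence ex 540/em 610 nm at 25 °C after 15 min; normalized to CTAB 150 μM (100%) and imipenem (0%).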

The subject of series [4] is Pseudomonas aeruginosa. The series is described as follows: Antibacterial activity against Pseudomonas aeruginosa ATCC 27853 by microdilution method. The class given is functional. The procedure, abridged:
as §2

For series [5], the system named is Acinetobacter lwoffii. As to the kind of experiment: Antibacterial activity against APH3'-VIA expressing Acinetobacter lwoffii AI.88-483 by microdilution method. Format: functional. The method in brief:
as §2

Series [6] is described as follows: Cytotoxicity against mouse J774 cells assessed as cell viability at 10 uM after 24 hrs by MTT assay relative to control. The class given is toxicity, cell-based. The conditions noted are these: J774 cells, read-out: Activity. The method in brief:
as §1
Background: Tetrazolium assays rely on reduction of a dye to a coloured formazan, in cell work by metabolically active cells.

In series [7] the test system is Staphylococcus aureus. As to the kind of experiment: Antibacterial activity against Staphylococcus aureus ATCC 25923 by microdilution method. The class given is functional. The method in brief: (§3)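 Broth microdilution per CLSI in cation-adjusted Mueller–Hinton broth. Strains were grown overnight at 37 °C on trypticase soy agar, and a fresh culture was used. Starting inoculum was 10^6 cells.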

Series [8] has as its system Pseudomonas aeruginosa. As to the kind of experiment: Antibacterial activity against triABC deficient Pseudomonas aeruginosa PA406 by microdilution method. Format: functional. The procedure, abridged: as §2
The subject of series [9] is Escherichia coli. As to the kind of experiment: Antibacterial activity against ANT2''-IA expressing Escherichia coli L8058.1 by microdilution method. The class given is functional. The method in brief:
as §2

Series [10] relates to Escherichia coli. As to the kind of experiment: microbe, parasite or virus in culture. The conditions noted are these: ATCC 25922.
For a further series, the system named is Klebsiella pneumoniae. As to the kind of experiment: Antibacterial activity against Klebsiella pneumoniae ATCC 700603 by microdilution method. The class given is functional. The procedure, abridged: as §2
Series [11] concerns Pseudomonas aeruginosa. The series is described as follows: Antibacterial activity against MexXY expressing Pseudomonas aeruginosa PA22 by microdilution method. The class given is functional. The method in brief:
as §2

Series [12] relates to Escherichia coli. The series is described as follows: Antibacterial activity against AAC6'-IB expressing Escherichia coli PAZ505H8101 by microdilution method. The class given is functional. The method in brief:
as §2

In series [13] the test system is Staphylococcus aureus. As to the kind of experiment: Antibacterial activity against NorA expressing Staphylococcus aureus 1 by microdilution method.
Series [14] has as its system Acinetobacter lwoffii. The series is described as follows: Antibacterial activity against Acinetobacter lwoffii ATCC 17925 by microdilution method. Format: functional. The method in brief: as §2
In series [15] the test system is Staphylococcus aureus. As to the kind of experiment: Antibacterial activity against healthcare-acquired methicillin-resistant Staphylococcus aureus ATCC 33592 by microdilution method. The class given is functional. The procedure, abridged: as §3
In series [16] the test system is Pseudomonas aeruginosa. The series is described as follows: Induction of inner membrane permeabilization of Pseudomonas aeruginosa ATCC 27853 after 15 mins by propidium iodide staining-based fluorescence assay. The class given is functional. The procedure, abridged: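 Mid-log P. aeruginosa (OD620 ~0.4–0.5, grown in CA-MHB at 37 °C, 130 rpm) was adjusted to OD600 0.05. A 3 mM propidium iodide stock was diluted 10^3-fold in the suspension. Compounds in HEPES were added at final 1–10 μM. Fluorescence (ex 540/em 610 nm) was read at 25 °C after 15 min stabilization. Values were normalized to 150 μM CTAB (100%) and imipenem (0%).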

Converted amounts (≈) assume the structure as drawn.

Regarding `CCCCCCCCCO[C@@H]1[C@@H](N)[C@@H](OCC(O)CNCCCN)O[C@H](CN)[C@H]1OCCCCCCCCC` (mixture of isomers), the viability at 24 h, 30 µM in series [1] amounted to 71.6%. Further, the MIC in the series on Pseudomonas aeruginosa [2] is 8 µg/mL; in the series on Pseudomonas aeruginosa [4], 8 µg/mL; with Acinetobacter lwoffii [5], 8 µg/mL; against Staphylococcus aureus [7] it was 2 µg/mL; in the series on Pseudomonas aeruginosa [8] it was 4 µg/mL; in the series on Escherichia coli [9], 8 µg/mL. Moreover, the MIC in the series on Escherichia coli [10] was 8 µg/mL; with Klebsiella pneumoniae, 32 µg/mL; with Pseudomonas aeruginosa [11], 8 µg/mL; with Escherichia coli [12] it was 4 µg/mL; with Staphylococcus aureus [13], 2 µg/mL; in the series on Acinetobacter lwoffii [14], 2 µg/mL. For the same compound, in the series with Staphylococcus aureus [15], the MIC turned out to be 2 µg/mL. The compound further registered an Activity in the series with Pseudomonas aeruginosa [3] of 25%. For the same compound, in series [6], the viability at 24 h, 10 µM was determined as 101%.
On to `C=CCO[C@H]1O[C@H](CN)[C@@H](O)[C@H](O)[C@H]1N`, for which, in [1], the viability at 24 h, 30 µM came to 82.1%. In addition, the MIC in the series on Pseudomonas aeruginosa [2], in the series with Pseudomonas aeruginosa [4], against Acinetobacter lwoffii [5], in the series with Staphylococcus aureus [7], in the series on Pseudomonas aeruginosa [8] and in the series on Escherichia coli [9] was more than 128 µg/mL each time. For the same compound, the MIC in the series on Escherichia coli [10], against Klebsiella pneumoniae, against Pseudomonas aeruginosa [11], in the series on Escherichia coli [12], in the series on Staphylococcus aureus [13] and with Acinetobacter lwoffii [14] was more than 128 µg/mL throughout. Further, the MIC against Staphylococcus aureus [15] is more than 128 µg/mL. In series [6], the viability at 24 h, 10 µM came to 82.2%.
As to `C=CCO[C@H]1O[C@H](CN)[C@@H](OCc2ccc3ccccc3c2)[C@H](OCc2ccc3ccccc3c2)[C@H]1N`, the viability at 24 h, 30 µM in series [1] stood at 28.3%. The MIC against Pseudomonas aeruginosa [2] is more than 128 µg/mL; with Pseudomonas aeruginosa [4] it was more than 128 µg/mL; against Acinetobacter lwoffii [5], 64 µg/mL (≈ 128 µM); in the series on Staphylococcus aureus [7], 8 µg/mL (≈ 16 µM); against Pseudomonas aeruginosa [8] it was 32 µg/mL (≈ 64.2 µM); with Escherichia coli [9], 128 µg/mL (≈ 257 µM). For the same compound, the MIC in the series with Escherichia coli [10] is 64 µg/mL (≈ 128 µM); against Klebsiella pneumoniae, more than 128 µg/mL; in the series on Pseudomonas aeruginosa [11], more than 128 µg/mL; in the series on Escherichia coli [12] it was 64 µg/mL (≈ 128 µM); against Staphylococcus aureus [13], 8 µg/mL (≈ 16 µM); with Acinetobacter lwoffii [14], 8 µg/mL (≈ 16 µM). The compound further returned an MIC in the series on Staphylococcus aureus [15] of 8 µg/mL (≈ 16 µM). Also, the viability at 24 h, 10 µM in series [6] is 86.9%.
Compound `C[C@@H](O)[C@H]1C(=O)N2C(C(=O)O)=C(SCCNC=N)C[C@H]12` [IMIPENEM ANHYDROUS] displayed an Activity in the series on Pseudomonas aeruginosa [16] of 0%.
As to `CCCCCCCCCO[C@@H]1[C@@H](N)[C@@H](OC[C@@H](O)CN)O[C@H](CN)[C@H]1OCCCCCCCCC`, the viability at 24 h, 30 µM in [1] was 7.2%. Further, the MIC against Pseudomonas aeruginosa [2] was 8 µg/mL (≈ 15.9 µM); with Pseudomonas aeruginosa [4], 4 to 8 µg/mL (≈ 7.94 to 15.9 µM); in the series with Acinetobacter lwoffii [5] it was 4 µg/mL (≈ 7.94 µM); in the series with Staphylococcus aureus [7], 2 µg/mL (≈ 3.97 µM); in the series on Pseudomonas aeruginosa [8] it was 4 to 8 µg/mL (≈ 7.94 to 15.9 µM); in the series with Escherichia coli [9], 4 to 8 µg/mL (≈ 7.94 to 15.9 µM). Besides, the MIC against Escherichia coli [10] amounted to 4 µg/mL (≈ 7.94 µM); against Klebsiella pneumoniae it was 8 µg/mL (≈ 15.9 µM); in the series with Pseudomonas aeruginosa [11], 8 µg/mL (≈ 15.9 µM); against Escherichia coli [12] it was 4 µg/mL (≈ 7.94 µM); in the series on Staphylococcus aureus [13], 1 µg/mL (≈ 1.99 µM); with Acinetobacter lwoffii [14], 2 µg/mL (≈ 3.97 µM). Also, in the series on Staphylococcus aureus [15], the MIC is 2 µg/mL (≈ 3.97 µM). Moreover, the viability at 24 h, 10 µM in [6] is 85.1%.
Take `NC[C@H]1O[C@H](O[C@H]2[C@H](O)[C@@H](OCc3ccc4ccccc4c3)[C@H](N)C[C@@H]2N)[C@H](N)[C@@H](OCc2ccc3ccccc3c2)[C@@H]1O`: in [1], the viability at 24 h, 30 µM turned out to be 75.9%. Moreover, the MIC in the series with Pseudomonas aeruginosa [2] was 64 to 128 µg/mL (≈ 106 to 212 µM); in the series with Pseudomonas aeruginosa [4], 64 to 128 µg/mL (≈ 106 to 212 µM); in the series with Acinetobacter lwoffii [5], 128 µg/mL (≈ 212 µM); against Staphylococcus aureus [7], 8 µg/mL (≈ 13.3 µM); in the series with Pseudomonas aeruginosa [8] it was 2 to 4 µg/mL (≈ 3.32 to 6.64 µM); against Escherichia coli [9] it was 64 to 128 µg/mL (≈ 106 to 212 µM). In addition, the MIC against Escherichia coli [10] was 32 to 64 µg/mL (≈ 53.1 to 106 µM); against Klebsiella pneumoniae it was 128 µg/mL (≈ 212 µM); against Pseudomonas aeruginosa [11], more than 128 µg/mL; with Escherichia coli [12], 32 µg/mL (≈ 53.1 µM); with Staphylococcus aureus [13], 4 to 8 µg/mL (≈ 6.64 to 13.3 µM); in the series on Acinetobacter lwoffii [14], 4 to 8 µg/mL (≈ 6.64 to 13.3 µM). This compound displayed an MIC against Staphylococcus aureus [15] of 8 to 16 µg/mL (≈ 13.3 to 26.5 µM). For the same compound, the viability at 24 h, 10 µM in series [6] was 86%.
With `C=CCO[C@H]1O[C@H](CN)[C@@H](OCCCc2ccc3ccccc3c2)[C@H](OCCCc2ccc3ccccc3c2)[C@H]1N`, in series [1], the viability at 24 h, 30 µM came to 7%. Moreover, the MIC was more than 128 µg/mL in the series with Pseudomonas aeruginosa [2]; 128 µg/mL (≈ 231 µM) with Pseudomonas aeruginosa [4]; 64 µg/mL (≈ 115 µM) with Acinetobacter lwoffii [5]; 4 to 8 µg/mL (≈ 7.21 to 14.4 µM) in the series on Staphylococcus aureus [7]; 32 µg/mL (≈ 57.7 µM) against Pseudomonas aeruginosa [8]; 64 µg/mL (≈ 115 µM) in the series with Escherichia coli [9]. In addition, the MIC in the series with Escherichia coli [10] is 32 to 64 µg/mL (≈ 57.7 to 115 µM); with Klebsiella pneumoniae it was 128 µg/mL (≈ 231 µM); against Pseudomonas aeruginosa [11] it was more than 128 µg/mL; in the series on Escherichia coli [12] it was 64 µg/mL (≈ 115 µM); against Staphylococcus aureus [13], 4 µg/mL (≈ 7.21 µM); with Acinetobacter lwoffii [14] it was 4 to 8 µg/mL (≈ 7.21 to 14.4 µM). This compound came in with an MIC in the series with Staphylococcus aureus [15] of 4 to 8 µg/mL (≈ 7.21 to 14.4 µM). Further, the viability at 24 h, 10 µM in [6] was 105%.

The values above are taken from ChEMBL document CHEMBL3860087, “New Broad-Spectrum Antibacterial Amphiphilic Aminoglycosides Active against Resistant Bacteria: From Neamine Derivatives to Smaller Neosamine Analogues” (J Med Chem, 2016).
